Data from ChEMBL document CHEMBL4261561, “Thiosemicarbazone-based selective proliferation inactivators inhibit gastric cancer cell growth, invasion, and migration” (Medchemcomm, 2017).
pIC50: −log10 of the molar value. Activity calls are given as the source filed them. The calls are words filed in the database; no cut-off is given here.

Legend:
[1] = test system: MGC-803; test: Antiproliferative activity against human MGC803 cells after 72 hrs by MTT assay; type: functional, cell-based; details: MGC-803, 72 h
Method in brief: (§1)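 Exponentially growing cells were seeded at about 3×10^3 per well and left 24 h, then given fresh medium with a range of compound concentrations for 72 h. MTT solution (5 mg/mL) was added for another 4 h. Medium was removed, formazan was dissolved in DMSO, and absorbance was read at 570 nm. IC50 was derived statistically.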

[2] = test system: MCF7; test: Antiproliferative activity against human MCF7 cells after 72 hrs by MTT assay; type: functional, cell-based; details: MCF7, 72 h; method in brief: as §1
[3] = test system: SMMC-7721; test: Antiproliferative activity against human SMMC7721 cells after 72 hrs by MTT assay; type: functional, cell-based; details: SMMC-7721, 72 h; method in brief: as §1
[4] = test system: MGC-803; test: Induction of apoptosis in human MGC803 cells assessed as late apoptotic cells at 0.5 uM after 48 hrs by Annexin-V/propidium iodide staining based flow cytometric analysis (reference value: 0.3%); type: functional
[5] = test system: MGC-803; test: Cell cycle arrest in human MGC803 cells assessed as accumulation at G1 phase at 0.1 uM after 48 hrs by propidium iodide staining-based flow cytometric method (reference value: 60.55%); type: functional
[6] = test system: MGC-803; test: Cell cycle arrest in human MGC803 cells assessed as accumulation at S phase at 0.25 uM after 48 hrs by propidium iodide staining-based flow cytometric method (reference value: 28.84%); type: functional
[7] = test system: GES1; test: Cytotoxicity against human GES-1 cells after 72 hrs by MTT assay; type: cell-based; details: GES1, 72 h; method in brief: as §1
[8] = test system: MGC-803; test: Antimigratory activity against human MGC803 cells after 48 hrs by Hoechst 33258 staining based transwell assay; type: functional, cell-based
Method in brief: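 This was a transwell migration set-up. MGC-803 cells in medium with 1% FBS and varied compound concentrations went into the upper chamber, with 20% FBS medium below. After 48 h, chambers were PBS-washed and migrated cells were methanol-fixed. They were stained with 20 µg/mL Hoechst-33258 for 30 min in the dark and imaged on a high-content system.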

[9] = test system: MGC-803; test: Induction of apoptosis in human MGC803 cells assessed as down regulation of Bcl-2 expression after 48 hrs by Western blot analysis; type: functional, cell-based
Method in brief: (§2)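 Treated MGC-803 cells were lysed on ice for 30 min in NP-40/SDS/deoxycholate/PMSF buffer. Equal protein was separated by SDS-PAGE and transferred to 0.22 µm nitrocellulose. Membranes were blocked 2 h in 5% nonfat milk/PBS, probed with primary antibody at 4°C overnight, then incubated with secondary antibody for 2 h.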

[10] = test system: MGC-803; test: Induction of apoptosis in human MGC803 cells assessed as necrotic cells at 0.25 uM after 48 hrs by Annexin-V/propidium iodide staining based flow cytometric analysis (reference value: 0.1%); type: functional
[11] = test system: MGC-803; test: Cell cycle arrest in human MGC803 cells assessed as accumulation at G2 phase at 0.25 uM after 48 hrs by propidium iodide staining-based flow cytometric method (reference value: 10.60%); type: functional
[12] = test system: MGC-803; test: Induction of apoptosis in human MGC803 cells after 48 hrs by Annexin-V/propidium iodide staining based flow cytometric analysis; type: functional, cell-based
[13] = test system: MGC-803; test: Induction of apoptosis in human MGC803 cells assessed as viable cells at 0.5 uM after 48 hrs by Annexin-V/propidium iodide staining based flow cytometric analysis (reference value: 96.1%); type: functional; details: MGC-803, 48 h, read-out: Activity
[14] = test system: MGC-803; test: Induction of apoptosis in human MGC803 cells assessed as late apoptotic cells at 0.1 uM after 48 hrs by Annexin-V/propidium iodide staining based flow cytometric analysis (reference value: 0.3%); type: functional
[15] = test system: MGC-803; test: Antiproliferative activity against human MGC803 cells after 24 hrs by MTT assay; type: functional, cell-based; details: MGC-803, 24 h
[16] = test system: MGC-803; test: Induction of apoptosis in human MGC803 cells assessed as viable cells at 0.1 uM after 48 hrs by Annexin-V/propidium iodide staining based flow cytometric analysis (reference value: 96.1%); type: functional; details: MGC-803, 48 h, read-out: Activity
[17] = test system: MGC-803; test: Induction of apoptosis in human MGC803 cells assessed as early apoptotic cells at 0.25 uM after 48 hrs by Annexin-V/propidium iodide staining based flow cytometric analysis (reference value: 3.4%); type: functional
[18] = test system: MGC-803; test: Anti-invasive activity against human MGC803 cells after 48 hrs by Hoechst 33258 staining based matrigel coated transwell assay; type: functional, cell-based
Method in brief: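 This was an invasion variant of the transwell assay, with the upper chamber precoated with Matrigel. MGC-803 cells in 1% FBS medium with varied compound concentrations were placed above 20% FBS medium. After 48 h, cells were methanol-fixed, stained with 20 µg/mL Hoechst-33258 for 30 min in the dark, and imaged.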

[19] = test system: MGC-803; test: Induction of apoptosis in human MGC803 cells assessed as cell rounding up to 0.5 uM after 48 hrs by Hoechst 33258 staining based fluorescence microscopic method; type: functional
Method in brief: (§3)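 About 2×10^5 MGC-803 cells per well were treated after attachment with increasing compound concentrations for 48 h. They were fixed and stained with 20 µg/mL Hoechst-33258 for 30 min in the dark, then PBS-washed three times and viewed by fluorescence microscopy under UV excitation. Apoptotic cells were scored by nuclear condensation and fragmentation.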

[20] = test system: MGC-803; test: Cell cycle arrest in human MGC803 cells assessed as accumulation at S phase at 0.1 uM after 48 hrs by propidium iodide staining-based flow cytometric method (reference value: 28.84%); type: functional
[21] = test system: MGC-803; test: Up-regulation of E-cadherin protein expression in human MGC803 cells up to 0.5 uM after 48 hrs by Western blot analysis; type: functional, cell-based; method in brief: as §2
[22] = test system: MGC-803; test: Induction of apoptosis in human MGC803 cells assessed as viable cells at 0.25 uM after 48 hrs by Annexin-V/propidium iodide staining based flow cytometric analysis (reference value: 96.1%); type: functional; details: MGC-803, 48 h, read-out: Activity
[23] = test system: MGC-803; test: Down regulation of N-cadherin protein expression in human MGC803 cells up to 0.5 uM after 48 hrs by Western blot analysis; type: functional, cell-based; method in brief: as §2
[24] = test system: MGC-803; test: Cell cycle arrest in human MGC803 cells assessed as accumulation at G2 phase at 0.5 uM after 48 hrs by propidium iodide staining-based flow cytometric method (reference value: 10.60%); type: functional
[25] = test system: MGC-803; test: Cell cycle arrest in human MGC803 cells assessed as accumulation at S phase at 0.5 uM after 48 hrs by propidium iodide staining-based flow cytometric method (reference value: 28.84%); type: functional
[26] = test system: MGC-803; test: Cell cycle arrest in human MGC803 cells assessed as accumulation at G1 phase at 0.5 uM after 48 hrs by propidium iodide staining-based flow cytometric method (reference value: 60.55%); type: functional
[27] = test system: MGC-803; test: Induction of apoptosis in human MGC803 cells assessed as early apoptotic cells at 0.1 uM after 48 hrs by Annexin-V/propidium iodide staining based flow cytometric analysis (reference value: 3.4%); type: functional
[28] = test system: MGC-803; test: Induction of apoptosis in human MGC803 cells assessed as late apoptotic cells at 0.25 uM after 48 hrs by Annexin-V/propidium iodide staining based flow cytometric analysis (reference value: 0.3%); type: functional
[29] = test system: MGC-803; test: Potency index, ratio of 3-AP IC50 to test compound IC50 for human MGC803 cells after 72 hrs by MTT assay; type: functional
[30] = test system: MGC-803; test: Cell cycle arrest in human MGC803 cells assessed as accumulation at S phase after 48 hrs by propidium iodide staining-based flow cytometric method; type: functional
[31] = test system: MGC-803; test: Induction of apoptosis in human MGC803 cells assessed as chromatin shrinkage up to 0.5 uM after 48 hrs by Hoechst 33258 staining based fluorescence microscopic method; type: functional, cell-based; method in brief: as §3
[32] = test system: MGC-803; test: Induction of apoptosis in human MGC803 cells assessed as necrotic cells at 0.1 uM after 48 hrs by Annexin-V/propidium iodide staining based flow cytometric analysis (reference value: 0.1%); type: functional
[33] = test system: MGC-803; test: Anticlonogenic activity against human MGC803 cells at 0.1 to 0.5 uM after 7 to 14 days by crystal violet staining based assay; type: functional, cell-based
Method in brief: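 MGC-803 cells were seeded at about 1×10^3 per well and left 24 h, then grown 14 days in fresh medium with varied compound concentrations. Cells were PBS-washed, fixed in 4% paraformaldehyde for 30 min, and stained with 1% crystal violet for 30 min at 37°C before colonies were washed clear.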

[34] = test system: MGC-803; test: Antimigratory activity against human MGC803 cells after 48 hrs by wound healing assay; type: functional, cell-based
Method in brief: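 Confluent monolayers were scratched with a sterile pipette tip and PBS-washed. Cells were then cultured in medium containing only 1% FBS with varied compound concentrations for 48 h. Wounds were photographed under an inverted microscope at 0 h and 48 h.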

[35] = test system: MGC-803; test: Cell cycle arrest in human MGC803 cells assessed as accumulation at G2 phase at 0.1 uM after 48 hrs by propidium iodide staining-based flow cytometric method (reference value: 10.60%); type: functional
[36] = test system: MGC-803; test: Induction of apoptosis in human MGC803 cells assessed as up-regulation of Bax expression after 48 hrs by Western blot analysis; type: functional, cell-based; method in brief: as §2
[37] = test system: MGC-803; test: Induction of apoptosis in human MGC803 cells assessed as formation of apoptotic bodies up to 0.5 uM after 48 hrs by Hoechst 33258 staining based fluorescence microscopic method; type: functional, cell-based; method in brief: as §3
[38] = test system: MGC-803; test: Cell cycle arrest in human MGC803 cells assessed as accumulation at G1 phase at 0.25 uM after 48 hrs by propidium iodide staining-based flow cytometric method (reference value: 60.55%); type: functional
[39] = test system: MGC-803; test: Induction of apoptosis in human MGC803 cells assessed as early apoptotic cells at 0.5 uM after 48 hrs by Annexin-V/propidium iodide staining based flow cytometric analysis (reference value: 3.4%); type: functional
[40] = test system: MGC-803; test: Induction of apoptosis in human MGC803 cells assessed as necrotic cells at 0.5 uM after 48 hrs by Annexin-V/propidium iodide staining based flow cytometric analysis (reference value: 0.1%); type: functional
[41] = test system: MGC-803; test: Antiproliferative activity against human MGC803 cells after 48 hrs by MTT assay; type: functional, cell-based; details: MGC-803, 48 h

C/C(=N\NC(=S)N1CCOCC1)c1ccccc1N
pIC50 [1]: < 4.19
pIC50 [2]: < 4.19
pIC50 [3]: < 4.19

Oc1ccccc1/C=N/NC(=S)N1CCOCC1
pIC50 [1]: 4.53
pIC50 [2]: < 4.19
pIC50 [3]: 4.43

Oc1ccccc1/C=N/NC(=S)Nc1ccccc1
pIC50 [1]: 5.62
pIC50 [2]: 4.91
pIC50 [3]: 4.47

Oc1ccc(Cl)cc1/C=N/NC(=S)N1CCOCC1
pIC50 [1]: 4.79
pIC50 [2]: < 4.19
pIC50 [3]: 4.45

S=C(N/N=C/c1ccc2ccccc2c1)N1CCOCC1
pIC50 [1]: 4.49
pIC50 [2]: < 4.19
pIC50 [3]: < 4.19

CC(C)(C)OC(=O)N1CCN(C(=S)N/N=C/c2ccccc2O)CC1
pIC50 [1]: 4.99
pIC50 [2]: 4.38
pIC50 [3]: 4.56

C/C(=N\NC(=S)Nc1ccccc1)c1cc(Cl)ccc1O
Activity [4]: 2.3%
Activity [5]: 57.45%
pIC50 [1]: 6.03
Activity [6]: 46.07%
pIC50 [7]: 4.55
Activity [8]: Dose-dependent effect
Activity [9]: Dose-dependent effect
Activity [10]: 0.2%
pIC50 [2]: 5.00
Activity [11]: 0%
Activity [12]: Dose-dependent effect
viability at 0.5 µM [13]: 67.4%
Activity [14]: 0.4%
pIC50 [15]: < 4.19
viability at 0.1 µM [16]: 89%
Activity [17]: 15.1%
Activity [18]: Dose-dependent effect
Activity [19]: Active
Activity [20]: 32.82%
Activity [21]: Active
viability at 0.25 µM [22]: 83.5%
Activity [23]: Active
Activity [24]: 0%
Activity [25]: 51.85%
Activity [26]: 48.15%
pIC50 [3]: 4.72
Activity [27]: 10.5%
Activity [28]: 1.3%
Ratio IC50 [29]: 10
Activity [30]: Dose-dependent effect
Activity [31]: Active
Activity [32]: 0.1%
Activity [33]: Active
Activity [34]: Dose-dependent effect
Activity [35]: 9.73%
Activity [36]: Dose-dependent effect
Activity [37]: Active
Activity [38]: 53.93%
Activity [39]: 30%
Activity [40]: 0.3%
pIC50 [41]: 5.04

Oc1ccc2ccccc2c1/C=N/NC(=S)N1CCOCC1
pIC50 [1]: < 4.19
pIC50 [2]: < 4.19
pIC50 [3]: 4.35

COc1cc(/C=N/NC(=S)N2CCOCC2)cc(OC)c1OC
pIC50 [1]: < 4.19
pIC50 [2]: < 4.19
pIC50 [3]: < 4.19
